Results as given in ChEMBL document CHEMBL2046402, “The First Dual ChE/FAAH Inhibitors: New Perspectives for Alzheimer's Disease?” (ACS Med Chem Lett, 2012).

Assays:
[1] = target: T1, Fatty-acid amide hydrolase 1 (Rattus norvegicus, UniProt P97612); assay: Inhibition of FAAH in rat brain membranes assessed as hydrolysis of [14C]-anandamide after 30 mins; format: cell membranes
T1 sequence (P97612 whole entry): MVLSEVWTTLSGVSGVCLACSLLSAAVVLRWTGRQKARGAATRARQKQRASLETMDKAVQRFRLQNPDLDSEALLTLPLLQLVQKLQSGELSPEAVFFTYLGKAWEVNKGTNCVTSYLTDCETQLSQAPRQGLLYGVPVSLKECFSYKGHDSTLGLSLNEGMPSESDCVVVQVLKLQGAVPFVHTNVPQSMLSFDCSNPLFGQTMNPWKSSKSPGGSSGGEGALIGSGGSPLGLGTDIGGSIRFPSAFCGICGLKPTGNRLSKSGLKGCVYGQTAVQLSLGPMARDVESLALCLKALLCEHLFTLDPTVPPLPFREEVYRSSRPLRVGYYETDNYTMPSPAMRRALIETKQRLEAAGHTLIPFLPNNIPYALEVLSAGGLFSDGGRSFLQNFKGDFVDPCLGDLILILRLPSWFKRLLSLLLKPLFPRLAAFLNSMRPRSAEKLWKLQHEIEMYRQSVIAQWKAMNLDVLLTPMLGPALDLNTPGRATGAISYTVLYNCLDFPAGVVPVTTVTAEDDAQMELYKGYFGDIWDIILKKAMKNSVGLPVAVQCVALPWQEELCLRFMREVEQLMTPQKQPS
Procedure, shortened: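 Rat brain membrane FAAH; activity read as hydrolysis of anandamide, with the inhibitor added without preincubation (pit = 0). Values are reported as IC50.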

Acetylcholinesterase [2] = target: T2, Acetylcholinesterase (Homo sapiens, UniProt P22303); assay: Inhibition of human recombinant AChE using acetylthiocholine iodide as substrate preincubated for 120 mins before substrate addition by Ellman's method
T2 sequence (P22303 whole entry): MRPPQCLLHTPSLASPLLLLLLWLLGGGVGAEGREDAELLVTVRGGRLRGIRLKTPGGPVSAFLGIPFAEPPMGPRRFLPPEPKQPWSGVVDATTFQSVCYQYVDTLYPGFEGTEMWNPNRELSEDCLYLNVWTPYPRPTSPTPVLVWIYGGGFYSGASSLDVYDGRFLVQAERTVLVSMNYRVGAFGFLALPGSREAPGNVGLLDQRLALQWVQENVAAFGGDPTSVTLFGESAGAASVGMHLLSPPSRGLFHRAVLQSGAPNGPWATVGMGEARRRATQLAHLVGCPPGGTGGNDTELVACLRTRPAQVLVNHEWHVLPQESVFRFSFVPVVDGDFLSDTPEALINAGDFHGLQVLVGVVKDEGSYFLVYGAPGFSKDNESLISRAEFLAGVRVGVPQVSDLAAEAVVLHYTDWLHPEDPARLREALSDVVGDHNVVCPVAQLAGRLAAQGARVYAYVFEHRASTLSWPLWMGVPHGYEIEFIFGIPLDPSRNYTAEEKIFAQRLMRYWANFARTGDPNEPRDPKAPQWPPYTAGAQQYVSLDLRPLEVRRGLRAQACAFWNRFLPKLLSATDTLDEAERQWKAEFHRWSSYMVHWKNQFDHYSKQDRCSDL

[3] = target: T3, Fatty-acid amide hydrolase 1 (Homo sapiens, UniProt O00519); assay: Inhibition of human recombinant FAAH in assessed as hydrolysis of [14C]-anandamide preincubated for 20 mins before [14C]-anandamide addition measured after 30 mins
T3 sequence (O00519 whole entry): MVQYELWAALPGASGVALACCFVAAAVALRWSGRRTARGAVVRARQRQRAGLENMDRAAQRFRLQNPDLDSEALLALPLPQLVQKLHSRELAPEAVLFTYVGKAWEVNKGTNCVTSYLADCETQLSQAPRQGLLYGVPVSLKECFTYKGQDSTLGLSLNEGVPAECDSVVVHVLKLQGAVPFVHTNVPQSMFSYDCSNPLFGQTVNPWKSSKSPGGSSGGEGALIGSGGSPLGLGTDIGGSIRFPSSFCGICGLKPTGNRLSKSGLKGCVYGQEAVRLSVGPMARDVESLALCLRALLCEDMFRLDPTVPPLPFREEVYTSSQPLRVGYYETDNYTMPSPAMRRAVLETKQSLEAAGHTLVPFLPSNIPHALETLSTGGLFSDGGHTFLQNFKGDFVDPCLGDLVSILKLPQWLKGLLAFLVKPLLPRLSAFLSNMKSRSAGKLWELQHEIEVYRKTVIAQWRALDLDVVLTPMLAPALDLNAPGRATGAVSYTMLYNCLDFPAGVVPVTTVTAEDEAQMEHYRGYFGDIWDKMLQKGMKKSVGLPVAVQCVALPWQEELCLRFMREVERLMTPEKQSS
Procedure, shortened: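 Human recombinant FAAH; the inhibitor was preincubated for 20 min before anandamide hydrolysis was measured. Values are reported as IC50.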

[4] = target: T1, Fatty-acid amide hydrolase 1; assay: Inhibition of FAAH in rat brain membranes assessed as hydrolysis of [14C]-anandamide preincubated for 20 mins before [14C]-anandamide addition measured after 30 mins; format: cell membranes
Procedure, shortened: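 Rat brain membrane FAAH; the inhibitor was preincubated with the enzyme for 20 min before anandamide hydrolysis was measured. Values are reported as IC50.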

Cholinesterase [5] = target: T4, Cholinesterase (Homo sapiens, UniProt P06276); assay: Inhibition of human serum BuChE using butyrylthiocholine iodide as substrate preincubated for 15 mins before substrate addition by Ellman's method
T4 sequence (P06276 whole entry): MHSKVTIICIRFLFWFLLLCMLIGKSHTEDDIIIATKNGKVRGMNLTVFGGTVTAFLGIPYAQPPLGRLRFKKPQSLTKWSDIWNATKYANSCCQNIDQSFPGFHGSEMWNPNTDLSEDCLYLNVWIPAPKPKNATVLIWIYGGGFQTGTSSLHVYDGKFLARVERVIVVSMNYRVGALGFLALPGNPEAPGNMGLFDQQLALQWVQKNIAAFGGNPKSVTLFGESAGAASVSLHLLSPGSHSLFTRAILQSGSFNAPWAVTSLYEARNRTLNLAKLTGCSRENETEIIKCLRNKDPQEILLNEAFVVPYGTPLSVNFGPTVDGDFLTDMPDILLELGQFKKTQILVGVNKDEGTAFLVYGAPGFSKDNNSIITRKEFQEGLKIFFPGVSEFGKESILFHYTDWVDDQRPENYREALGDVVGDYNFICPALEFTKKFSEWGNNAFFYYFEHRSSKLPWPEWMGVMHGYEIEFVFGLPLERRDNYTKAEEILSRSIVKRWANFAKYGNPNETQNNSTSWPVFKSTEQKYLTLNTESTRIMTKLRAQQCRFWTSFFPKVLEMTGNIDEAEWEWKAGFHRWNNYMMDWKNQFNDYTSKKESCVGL

Acetylcholinesterase [6] = target: T2, Acetylcholinesterase; assay: Inhibition of human recombinant AChE using acetylthiocholine iodide as substrate by Ellman's method; conditions: TDE = time-dependent effect
Cholinesterase [7] = target: T4, Cholinesterase; assay: Inhibition of human serum BuChE using butyrylthiocholine iodide as substrate by Ellman's method; conditions: TDE = time-dependent effect
Acetylcholinesterase [8] = target: T2, Acetylcholinesterase; assay: Reversible inhibition of human recombinant AChE using acetylthiocholine iodide as substrate assessed as recovery of enzyme activity after 48 hrs by Ellman's method; design: scale not given: the % may be the effect or the level left
Cholinesterase [9] = target: T4, Cholinesterase; assay: Reversible inhibition of human serum BuChE using butyrylthiocholine iodide as substrate assessed as recovery of enzyme activity after 48 hrs by Ellman's method; design: scale not given: the % may be the effect or the level left

Row | SMILES | IC50 [1] [nM] | IC50 (Acetylcholinesterase [2]) [nM] | IC50 [3] [nM] | IC50 [4] [nM] | IC50 (Cholinesterase [5]) [nM] | inhibition (Acetylcholinesterase [6]) | inhibition (Cholinesterase [7]) | Activity (Acetylcholinesterase [8]) [%] | Activity (Cholinesterase [9]) [%]
1 | CCCCCCCNC(=O)Oc1cccc(CN(C)CCCOc2ccc3c(=O)cc(-c4ccccc4)oc3c2)c1 | 6810 |  |  |  |  |  |  |  | 
2 | CCCCNC(=O)Oc1cccc(CN(C)CCCOc2ccc3ccc(=O)oc3c2)c1 | 8680 |  |  |  |  |  |  |  | 
3 | CN(CCCOc1ccc2ccc(=O)oc2c1)Cc1cccc(OC(=O)NCCCCCc2ccccc2)c1 | 280 | 74.9 | 2260 | 50 | 1.57 | tde | tde | 30 | 83
4 | CCCCCCCNC(=O)Oc1cccc(CN(C)CCCOc2ccc3ccc(=O)oc3c2)c1 | 620 |  |  | 170 |  |  |  |  | 
5 | CCCCNC(=O)Oc1cccc(CN(C)CCCOc2ccc3c(=O)c4cccnc4oc3c2)c1 | 4230 |  |  | 1400 |  |  |  |  | 
6 | CCCCCCCNC(=O)Oc1cccc(CN(C)CCCOc2ccc3c(=O)c4cccnc4oc3c2)c1 | 2210 |  |  | 400 |  |  |  |  | 
7 | CCCCCCCNC(=O)Oc1cccc(CN(C)CCCOc2ccc3c(=O)c4ccccc4oc3c2)c1 | 3620 |  |  | 110 |  |  |  |  | 
8 | CN(CCCOc1ccc2ccc(=O)oc2c1)Cc1cccc(OC(=O)NCCCCCCCN2CCOCC2)c1 | 5590 | 119 | 14800 | 1820 | 11.2 | tde | tde |  | 
9 | CCCCNC(=O)Oc1cccc(CN(C)CCCOc2ccc3c(=O)cc(-c4ccccc4)oc3c2)c1 | 5540 |  |  | 800 |  |  |  |  | 
10 | CCCCCCNC(=O)Oc1cccc(CN(C)CCCOc2ccc3c(=O)c4ccccc4oc3c2)c1 | 4290 |  |  | 290 |  |  |  |  | 
11 | CN(CCCOc1ccc2c(=O)c3cccnc3oc2c1)Cc1cccc(OC(=O)NCCCCCCCN2CCOCC2)c1 | 4310 | 139 | 39000 | 2710 | 27.6 | tde | tde |  | 
12 | CN(CCCOc1ccc2c(=O)c3cccnc3oc2c1)Cc1cccc(OC(=O)NCCCCCc2ccccc2)c1 | 370 | 89.5 | 520 | 40 | 1.71 | tde | tde |  | 
13 | CNC(=O)Oc1cccc(CN(C)CCCCCCCOc2ccc(-c3cc4ccccc4oc3=O)cc2)c1 | 9200 |  |  |  |  |  |  |  | 
14 | CCCNC(=O)Oc1cccc(CN(C)CCCOc2ccc3c(=O)c4ccccc4oc3c2)c1 | 9280 |  |  | 100 |  |  |  |  | 
